# This is a sample that favours compounds with a hit; in the whole collection about 11% have one here.
# RORA act: activators of human nuclear receptor RORA; P35398; CHO-K1 Gal4-RORA LBD luciferase reporter, luminescence; percent increase over mock-subtracted basal signal; activation, % at 10 µM; 1.5% of 65,000 active; AID 560;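 active = activation above the mean of all tested compounds plus 3 SD, cut at about 49% in these data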;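 note: 0% = DMSO-treated RORA cells and 100% = added signal equal to DMSO minus mock-transfected cells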
# D1 allo mod: allosteric modulators of human D1 dopamine receptor. B-score at 10 µM. 5.9% of 58,000 active. AID 641. HEK293 D1, CRE-luciferase, dopamine EC30 potentiation; actives deviate in either direction. P21728;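 active = luminescence count or its row- and column-corrected plate score outside the 99.7% band of the plate's sample wells, on either side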
# mHtt clearance: mutant huntingtin protein clearance. HeLa Exon1htt(103Q)mCFP, aggregate imaging; zero = plate's median compound well. inhibition, % at 1.5 µM. 0.42% of 47,000 active. AID 853;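 active = inhibition of aggregate fluorescence above about 70%, also judged a hit by eye on the cell image, limit read from the data, passing the limit was not always enough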;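 note: cells exposed to compound for three days before fixation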
# SF1 activator: activates the human nuclear receptor SF-1; 1.9% of 65,000 active; CHO-K1 Gal4-SF-1 LBD luciferase reporter; % increase over DMSO SF-1-specific signal; activation, % at 10 µM; AID 522;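 active = activation above the mean activation of all tested compounds plus 3 SD, cut at about 50% in these data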
# Target sequence (Q13285 whole entry, looked up, the tested form may be a part): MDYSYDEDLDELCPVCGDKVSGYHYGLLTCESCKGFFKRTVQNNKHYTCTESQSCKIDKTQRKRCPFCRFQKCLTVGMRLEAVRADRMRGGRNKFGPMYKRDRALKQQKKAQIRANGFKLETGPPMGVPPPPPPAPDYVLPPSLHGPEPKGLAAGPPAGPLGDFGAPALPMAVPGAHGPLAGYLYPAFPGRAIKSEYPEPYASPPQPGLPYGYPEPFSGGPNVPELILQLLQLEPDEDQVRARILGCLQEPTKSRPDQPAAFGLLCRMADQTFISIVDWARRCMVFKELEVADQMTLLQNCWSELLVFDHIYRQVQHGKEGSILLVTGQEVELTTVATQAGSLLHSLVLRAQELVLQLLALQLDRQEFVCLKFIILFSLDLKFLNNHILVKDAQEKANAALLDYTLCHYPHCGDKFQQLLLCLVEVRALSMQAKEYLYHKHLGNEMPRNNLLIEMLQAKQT
#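 Material: Transient Gal4-SF-1 LBD reporter, CHO-K1 | Input: 4,000 cells/well | Dosing: One dose, 10 µM compound, 1% DMSO | Incubation: 20 h compound treatment, 37 °C | Detection: SteadyLite luciferase luminescence | Evaluation: Percent activation relative to DMSO median and mock-transfected background | Benchmarks: DMSO-treated SF-1-transfected cells as negative, DMSO-treated mock-transfected cells lacking SF-1 as background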
# M1 ag: agonists of M1 muscarinic receptor | CHO-M1 cells, Fluo-4 calcium fluorescence, agonist mode; active compounds read high | B-score at 10 µM | 3% of 64,000 active | AID 626;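 active = fluorescence rise, raw or as B-score row- and column-corrected plate score, outside the 99.7% band of its plate's samples, either direction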
# M1 antag: antagonists of rat M1 muscarinic receptor; AID 628; CHO-M1 cells, Fluo-4 calcium, ACh EC80 antagonist mode; active compounds read low; B-score at 10 µM; 3.4% of 64,000 active;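 active = calcium fluorescence response, raw or row-and-column corrected B-score, differing from the plate sample mean either way at a set confidence level, mostly lower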
# * marks the source's active call; other numbers are inactive results; ? = inconclusive; / = no result shown.
SMILES,RORA act,D1 allo mod,mHtt clearance,SF1 activator,M1 ag,M1 antag
C=CCNC(=O)Nc1ccc2oc(C)nc2c1,-22,-2,/,-6,-0.0072,0.1
O=C(CCN1C(=O)COc2ccccc21)NCCN1CCc2ccccc2C1,-9,-1.3,/,17,0.33,-1
Cc1ccc(NC(=O)COn2nnc3ccc(S(=O)(=O)N(C)C)cc32)cc1F,/,/,39,/,/,/
CCOC(=O)C1=C(C)NC(C)=C(C(=O)OCC)C1c1cc(N)ccc1OC(F)F,8,-0.79,24,11,-0.17,-0.15
Cc1ccc(OCc2nc(-c3ccccc3)no2)c(C)c1,40,-0.068,-18,59*,1.4,0.12
Cc1cccc(N(CC(=O)NC2CCCCC2)C(=O)c2c(C)noc2C)c1,3,/,-29,-5,0.24,-0.1
COc1ccccc1-c1nc(-c2ccc(C)nc2OC)no1,39,0.021,-7,74*,0.26,-0.11
COc1ccc(NS(=O)(=O)c2ccc3oc4ccccc4c3c2)cn1,4,-0.94,8,1,0.44,-0.53
Cc1cccc2cc(CN(CC3CCCO3)S(=O)(=O)c3ccccc3)c3nnnn3c12 (configuration not stated),-11,0.083,/,10,-0.15,0.023
C=CCn1c(N)c(C(=O)NCCC2=CCCCC2)sc1=S,45,0.8,-47,31,-0.31,0.041
O=C(COC(=O)C1CC1)c1c[nH]c2ccccc12,106*,-0.99,28,37,-0.58,0.2
O=C(NCC(c1cccnc1)N1CCN(c2ccccc2F)CC1)c1cccc(Cl)c1 (configuration not stated),-8,/,/,-6,0.93,-1
CCNC(=O)c1cc2c(=O)n3cccc(C)c3nc2n(CCc2ccccc2)c1=N,16,-2.3,/,2,0.59,-1.1
COc1ccc(N2CCCCn3c2nc2c3c(=O)n(C)c(=O)n2C)cc1,12,0.31,-96,-3,0.016,-0.39
CCCc1cc(C(=O)NCc2ccc(OC)cc2)no1,49*,-0.18,32,29,-0.015,-0.047
COc1ccc(CNc2ccc(-c3ccccc3OC)nn2)cc1,/,/,30,/,/,/
O=C(NC1CCCCC1)c1nc2c(nnn2Cc2ccccc2Cl)c(=O)[nH]1,7,1.9,74*,-10,1.9,0.66
CCCCCC(=O)Nc1ccc2oc(-c3cccnc3)nc2c1,-5,0.79,71*,29,-1.1,0.66
COc1ccc(S(=O)(=O)NCC(=O)N(CC(=O)NCC2CCCO2)c2c(C)cccc2C)cc1 (configuration not stated),1,0.031,1,-16,0.26,-0.072
CC1CCc2nc(NC(=O)C3CCCO3)sc2C1 (configuration not stated),22,-4.6*,-26,-17,-0.78,0.64
O=C(Nc1ccc2[nH]c3c(c2c1)CCCC3)c1ccco1,18,-0.013,-50,27,3*,-0.16
CCOC(=O)c1c(C)[nH]c(C(=O)CSc2ccccc2)c1C,-21,-2.9*,/,12,-2,-0.17
Cc1[nH]c2ccccc2c1-c1nc2ccccc2[nH]1,-14,-2.7*,/,14,0.59,-0.16
O=C(O)c1c2c(nc3ccc(S(=O)(=O)N4CCC(C(=O)NC5CCCC5)CC4)cc13)CCCCC2,-5,/,/,-4,-2.3*,0.033
O=C1N[C@@H](Cc2cnc[nH]2)C(=O)N2CCC[C@@H]12,-12,0.31,/,-6,-0.24,0.26
SMILES,RORA act,D1 allo mod,mHtt clearance,SF1 activator,M1 ag,M1 antag
CSc1cccc(NC(=O)Nc2ccccc2)c1,63*,-0.27,5,50*,-0.39,-0.045
COc1ccc(C2CC(=O)C(C=NCCN3CCN(C(C)=O)CC3)=C(O)C2)cc1OC (configuration not stated),-19,0.7,/,-16,0.2,-0.22
O=C(Nc1cccc(-c2cn3ccccc3n2)c1)c1cnccn1,46,0.23,54,52*,1.9,-0.046
Cc1cc(N2CCC3(CC2)OCCO3)n2nc(C)c(-c3ccc(Cl)cc3)c2n1,1,0.78,58,-13,0.017,0.013
COc1ccc(Cl)cc1NC(=O)N(C)Cc1c(C)nn(C)c1C,-27,0.05,-23,-11,0.69,0.03
CC(NS(=O)(=O)c1ccc(Cl)cc1)C(c1cccs1)N1CCN(C)CC1 (configuration not stated),1,/,77*,10,-0.31,-1.3
CCCCOC(=O)Nc1nc2ccc(OC)cc2s1,52*,-0.7,48,23,-0.36,0.23
COc1cccc(-c2cc(C(=O)N3CCCCC3C)no2)c1 (configuration not stated),50*,-1.4,34,86*,-0.11,0.89
O=C(NCCc1ccccc1)c1cnc2sccn2c1=O,84*,-0.7,/,38,-2.7,-0.029
CCC(C)OC(=O)C1=C(C)O[C@]23OC(N)=C(C#N)[C@]12C(=O)c1ccccc13 (some centres not stated),/,/,15,/,/,/
CCOC(=O)N1CCN(C(=O)c2cc(Cl)c(Cl)cc2C(=O)O)CC1,-12,-0.00055,40,2,4.6*,1.3
O=C(c1ccc(Cl)s1)N1CCc2ccccc21,47,-0.29,-54,62*,1.8,0.11
CCN1CCN(C(=O)CCc2ccc(S(=O)(=O)NCCc3ccccc3)cc2)CC1,/,/,13,/,/,/
O=C(OC(C(=O)NCC1CCCO1)c1ccccc1F)c1ccco1 (configuration not stated),-20,/,-4,6,0.021,0.45
Cc1csc(NC(=O)CSc2nnc(-c3ccncc3)n2C)n1,-4,0.35,18,-6,-0.39,-0.41
COc1ccc2nc(Nc3nc(C)c(C(C)=O)s3)sc2c1,15,/,/,80*,0.26,0.11
Cc1ccccc1-n1c(C)nnc1SCc1nc2ccccc2s1,58*,-0.084,/,55*,-0.23,-0.89
COc1cccc(N2CCN(c3ncnc4c3[nH]c3ccc(F)cc34)CC2C)c1 (configuration not stated),-95,-5.2*,/,-96,7.8*,-6.1*
COc1ccc(CN(C(=O)c2cnccn2)C(C(=O)NC(C)(C)C)c2cc(OC)c(OC)c(OC)c2)cc1 (configuration not stated),/,/,70*,/,/,/
O=C1CCC(=O)N1c1nc2n(n1)C(c1ccccc1)C=C(c1ccc(Br)cc1)N2 (configuration not stated),-25,/,-5,-5,26*,-0.64
CN(c1ccccc1)S(=O)(=O)c1cc(C(=O)N2CCN(c3ccccn3)CC2)ccc1Cl,13,-3.3*,57,0,2,-0.26
COc1ccccc1C(=O)Nc1ccc2oc(-c3ccc(F)cc3)nc2c1,65*,-0.35,-73,42,-0.97,-0.57
CC(NC(=O)NCc1cccnc1)(C(F)(F)F)C(F)(F)F,-28,-0.35,-19,3,-0.075,-0.3
COCCn1c(SCC(=O)Nc2sc(C)c(C)c2C#N)nnc1C(C)C,3,0.66,8,14,0.9,-0.23
CCOc1ccc(-c2c[n+](=O)c3c(n2[O-])CCCC3)c(OCC)c1,/,/,-23,/,/,/
COc1cccc2c3c(c(C)nc12)CC(C)O3 (configuration not stated),-7,-3.4*,?,-9,0.049,0.026
c1ccc(-n2ncc3c(NCCN4CCCCC4)ncnc32)cc1,40,-0.73,-8,69*,-0.58,-2.1
CC(Cc1c[nH]c2ccccc12)NC(=O)C1CCCNC1=O (configuration not stated),-14,0.25,87*,-10,0.55,1

# Source: PubChem
